From ChEMBL document CHEMBL1926530, “Novel pyrazolo[1,5-a]pyridines as p110α-selective PI3 kinase inhibitors: Exploring the benzenesulfonohydrazide SAR” (Bioorg Med Chem, 2012)

How the values were obtained:
[1] = molecular target: Phosphatidylinositol 4,5-bisphosphate 3-kinase catalytic subunit alpha isoform (Homo sapiens, UniProt P42336); assay: Inhibition of recombinant PI3K p110alpha using L-alpha-phosphatidylinositol as substrate and [gamma33P]ATP after 60 mins by thin layer chromatographic technique
Method in brief: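 In-house recombinant enzyme (0.1 µg) with L-α-phosphatidylinositol in 40 mM Tris-HCl pH 7.4, 200 mM NaCl, 1 mM EDTA; DMSO 1% final. Started with 5 mM MgCl₂, 100 µM ATP plus [γ-³³P]ATP; 1 h at room temperature, stopped with 1 M HCl. Lipids extracted, separated by TLC, phosphorimaged. Nine inhibitor concentrations; two experiments, IC50 averaged.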

[2] = Cytotoxicity against human NZOV9 cells harboring PI3K p110alpha Y1021C mutant assessed as inhibition of [3H]thymidine incorporation measured after 5 days; type: functional, cell-based
Method in brief: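 Early-passage lines grown in α-MEM with insulin, transferrin, selenite and 5% FBS. Wells seeded with 1000 cells; inhibitor in dilution steps up to a maximum of 20. Five days under 5% O₂/5% CO₂/90% N₂, ³H-thymidine added for the last 6 h. Duplicates per dose; fit y = y₀ + ae^−bx; IC50 = 50% reduction in incorporation.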

[3] = molecular target: Phosphatidylinositol 4,5-bisphosphate 3-kinase catalytic subunit alpha isoform (Homo sapiens, UniProt P42336, E545K); assay: Inhibition of recombinant PI3K p110alpha E545K mutant using L-alpha-phosphatidylinositol as substrate and [gamma33P]ATP after 60 mins by thin layer chromatographic technique
[4] = molecular target: T1, Phosphatidylinositol 4,5-bisphosphate 3-kinase catalytic subunit alpha isoform (Homo sapiens, UniProt P42336, H1047R); assay: Inhibition of recombinant PI3K p110alpha H1047R mutant using L-alpha-phosphatidylinositol as substrate and [gamma33P]ATP after 60 mins by thin layer chromatographic technique
[5] = Inhibition of DNA-PK
[6] = molecular target: Phosphatidylinositol 4,5-bisphosphate 3-kinase catalytic subunit gamma isoform (Homo sapiens, UniProt P48736); assay: Inhibition of PI3K p110gamma
[7] = molecular target: Dual specificity mitogen-activated protein kinase kinase 1 (Homo sapiens) (UniProt Q02750); assay: Inhibition of MKK1 assessed as residual activity at 1 uM
[8] = molecular target: Mitogen-activated protein kinase 14 (Homo sapiens) (UniProt Q16539); assay: Inhibition of p38alpha assessed as residual activity at 1 uM
[9] = molecular target: Ribosomal protein S6 kinase alpha-1 (Homo sapiens) (UniProt Q15418); assay: Inhibition of RSK1 assessed as residual activity at 1 uM
[10] = molecular target: High affinity nerve growth factor receptor (Homo sapiens) (UniProt P04629); assay: Inhibition of TrkA assessed as residual activity at 1 uM
[11] = molecular target: High affinity nerve growth factor receptor (Homo sapiens) (UniProt P04629); assay: Inhibition of TrkA assessed as residual activity at 10 uM
[12] = Inhibition of PKA assessed as residual activity at 10 uM
[13] = molecular target: Insulin receptor (Homo sapiens) (UniProt P06213); assay: Inhibition of IR assessed as residual activity at 1 uM
[14] = molecular target: Misshapen-like kinase 1 (Homo sapiens) (UniProt Q8N4C8); assay: Inhibition of MINK1 assessed as residual activity at 1 uM
[15] = molecular target: T1, Phosphatidylinositol 4,5-bisphosphate 3-kinase catalytic subunit alpha isoform; assay: Inhibition of PI3K […] H1047R mutant-mediated PKB phosphorylation at Ser473 in human HCT116 cells after 15 mins by immunoblot analysis; type: cell-based, HCT-116
Method in brief: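 HCT-116 cells in MEM alpha with 10% FBS and penicillin/streptomycin, seeded, grown 1 day, then starved overnight serum-free. Inhibitor in DMSO (0.1% final) at varying concentrations for 15 min, then 500 nM insulin for 5 min. Lysates immunoblotted for phospho-PKB at Ser473 or Thr308.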

[16] = Tmax in CD1 mouse at 10 mg/kg, ip; type: ADME, organism-based; parameters: dose 10 mg/kg, route intraperitoneal; conditions: in vivo
Method in brief: (§1)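 Age-matched specific pathogen-free male CD-1 mice; single 10 mg/kg i.p. dose in 5% DMSO, 45% PEG-400, 20% 2-hydroxypropyl-β-cyclodextrin, 30% water. Blood sampled at multiple times post-dose; plasma taken after centrifugation (10 min, 6000 rpm, 20 °C). Plasma analysed by LC-MS/MS; parameters from non-compartmental analysis.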

[17] = Cmax in CD1 mouse at 10 mg/kg, ip; type: ADME, organism-based; parameters: dose 10 mg/kg, route intraperitoneal; conditions: in vivo; method in brief: as §1
[18] = Terminal half life in CD1 mouse at 10 mg/kg, ip; type: ADME, organism-based; parameters: dose 10 mg/kg, route intraperitoneal; conditions: in vivo, read-out: beta t1/2 (converted); method in brief: as §1
Mus musculus = assay: Toxicity in NIH3 mouse xenografted with human SKOV3 cells assessed as body weight loss at 30 mg/kg, ip QD administered for 14 days; type: organism-based, SK-OV-3; parameters: dose 30 mg/kg, route intraperitoneal; conditions: in vivo, 336 h
Method in brief: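 Female NIH III nude mice (age-matched, SPF) inoculated s.c. with 5 × 10⁶ SK-OV-3 cells in PBS. Dosing from ~150 mm³ tumours, 30 mg/kg i.p. q.d. for 14 days in 7.5% DMSO/42.5% PEG-400/20% 2-hydroxypropyl-β-cyclodextrin/30% water; vehicle controls. Volume (L × w²) × π/6 three times weekly; bodyweight daily; culled above 20% weight loss; 1-way ANOVA, Holm–Sidak.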

High affinity nerve growth factor receptor (Homo sapiens), sequence (P04629 33-796 limits assumed): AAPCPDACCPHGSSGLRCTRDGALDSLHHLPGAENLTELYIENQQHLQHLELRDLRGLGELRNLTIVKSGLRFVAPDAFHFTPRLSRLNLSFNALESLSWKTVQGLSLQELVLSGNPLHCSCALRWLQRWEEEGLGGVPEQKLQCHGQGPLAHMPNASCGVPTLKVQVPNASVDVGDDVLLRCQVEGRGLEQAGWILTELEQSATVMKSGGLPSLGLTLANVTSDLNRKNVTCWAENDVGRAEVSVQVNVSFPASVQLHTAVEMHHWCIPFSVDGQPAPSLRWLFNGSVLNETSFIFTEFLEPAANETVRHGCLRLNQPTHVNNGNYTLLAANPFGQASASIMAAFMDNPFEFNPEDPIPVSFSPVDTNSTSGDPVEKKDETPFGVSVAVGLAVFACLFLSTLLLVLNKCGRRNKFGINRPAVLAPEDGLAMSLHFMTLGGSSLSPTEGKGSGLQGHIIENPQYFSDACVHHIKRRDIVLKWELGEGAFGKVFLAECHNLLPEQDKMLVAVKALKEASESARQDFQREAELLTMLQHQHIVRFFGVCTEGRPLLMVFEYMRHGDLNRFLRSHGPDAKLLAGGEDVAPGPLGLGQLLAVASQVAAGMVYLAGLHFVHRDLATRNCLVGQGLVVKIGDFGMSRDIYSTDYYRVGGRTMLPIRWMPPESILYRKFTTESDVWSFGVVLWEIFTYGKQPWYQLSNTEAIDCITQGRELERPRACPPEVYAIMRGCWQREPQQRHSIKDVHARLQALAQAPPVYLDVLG
T1 sequence (P42336 whole entry H1047R, canonical isoform): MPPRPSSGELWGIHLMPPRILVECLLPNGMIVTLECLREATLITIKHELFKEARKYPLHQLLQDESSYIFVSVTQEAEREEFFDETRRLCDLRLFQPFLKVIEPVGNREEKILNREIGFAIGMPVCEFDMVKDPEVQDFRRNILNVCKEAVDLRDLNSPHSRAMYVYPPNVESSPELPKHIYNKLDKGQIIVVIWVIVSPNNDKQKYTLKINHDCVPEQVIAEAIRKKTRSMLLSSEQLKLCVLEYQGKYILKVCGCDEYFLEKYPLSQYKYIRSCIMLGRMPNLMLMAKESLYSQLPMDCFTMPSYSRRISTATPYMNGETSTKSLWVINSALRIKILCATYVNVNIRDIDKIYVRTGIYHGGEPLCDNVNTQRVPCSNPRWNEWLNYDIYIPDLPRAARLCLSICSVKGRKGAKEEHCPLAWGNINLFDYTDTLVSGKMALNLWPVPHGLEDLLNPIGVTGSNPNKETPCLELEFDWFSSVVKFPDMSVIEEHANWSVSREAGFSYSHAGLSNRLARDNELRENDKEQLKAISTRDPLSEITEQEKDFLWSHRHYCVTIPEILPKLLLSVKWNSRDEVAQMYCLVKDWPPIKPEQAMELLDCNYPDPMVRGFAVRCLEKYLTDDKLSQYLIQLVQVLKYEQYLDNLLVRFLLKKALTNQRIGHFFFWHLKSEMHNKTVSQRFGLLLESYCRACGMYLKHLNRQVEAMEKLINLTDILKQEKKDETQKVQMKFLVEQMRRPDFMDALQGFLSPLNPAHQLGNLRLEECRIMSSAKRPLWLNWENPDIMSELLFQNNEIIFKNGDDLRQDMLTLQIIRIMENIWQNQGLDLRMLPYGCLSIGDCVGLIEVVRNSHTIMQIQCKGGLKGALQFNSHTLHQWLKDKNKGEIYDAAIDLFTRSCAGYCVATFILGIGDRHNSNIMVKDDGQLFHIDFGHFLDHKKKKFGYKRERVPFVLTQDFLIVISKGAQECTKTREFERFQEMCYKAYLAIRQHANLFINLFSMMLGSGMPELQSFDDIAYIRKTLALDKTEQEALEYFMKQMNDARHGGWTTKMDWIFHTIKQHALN
Phosphatidylinositol 4,5-bisphosphate 3-kinase catalytic subunit alpha isoform (Homo sapiens, UniProt P42336, E545K), sequence (P42336 whole entry E545K, canonical isoform): as the sequence (P42336 whole entry H1047R, canonical isoform) above, with E545K, R1047H counted along it
Misshapen-like kinase 1 (Homo sapiens), sequence (Q8N4C8 whole entry, looked up, canonical isoform): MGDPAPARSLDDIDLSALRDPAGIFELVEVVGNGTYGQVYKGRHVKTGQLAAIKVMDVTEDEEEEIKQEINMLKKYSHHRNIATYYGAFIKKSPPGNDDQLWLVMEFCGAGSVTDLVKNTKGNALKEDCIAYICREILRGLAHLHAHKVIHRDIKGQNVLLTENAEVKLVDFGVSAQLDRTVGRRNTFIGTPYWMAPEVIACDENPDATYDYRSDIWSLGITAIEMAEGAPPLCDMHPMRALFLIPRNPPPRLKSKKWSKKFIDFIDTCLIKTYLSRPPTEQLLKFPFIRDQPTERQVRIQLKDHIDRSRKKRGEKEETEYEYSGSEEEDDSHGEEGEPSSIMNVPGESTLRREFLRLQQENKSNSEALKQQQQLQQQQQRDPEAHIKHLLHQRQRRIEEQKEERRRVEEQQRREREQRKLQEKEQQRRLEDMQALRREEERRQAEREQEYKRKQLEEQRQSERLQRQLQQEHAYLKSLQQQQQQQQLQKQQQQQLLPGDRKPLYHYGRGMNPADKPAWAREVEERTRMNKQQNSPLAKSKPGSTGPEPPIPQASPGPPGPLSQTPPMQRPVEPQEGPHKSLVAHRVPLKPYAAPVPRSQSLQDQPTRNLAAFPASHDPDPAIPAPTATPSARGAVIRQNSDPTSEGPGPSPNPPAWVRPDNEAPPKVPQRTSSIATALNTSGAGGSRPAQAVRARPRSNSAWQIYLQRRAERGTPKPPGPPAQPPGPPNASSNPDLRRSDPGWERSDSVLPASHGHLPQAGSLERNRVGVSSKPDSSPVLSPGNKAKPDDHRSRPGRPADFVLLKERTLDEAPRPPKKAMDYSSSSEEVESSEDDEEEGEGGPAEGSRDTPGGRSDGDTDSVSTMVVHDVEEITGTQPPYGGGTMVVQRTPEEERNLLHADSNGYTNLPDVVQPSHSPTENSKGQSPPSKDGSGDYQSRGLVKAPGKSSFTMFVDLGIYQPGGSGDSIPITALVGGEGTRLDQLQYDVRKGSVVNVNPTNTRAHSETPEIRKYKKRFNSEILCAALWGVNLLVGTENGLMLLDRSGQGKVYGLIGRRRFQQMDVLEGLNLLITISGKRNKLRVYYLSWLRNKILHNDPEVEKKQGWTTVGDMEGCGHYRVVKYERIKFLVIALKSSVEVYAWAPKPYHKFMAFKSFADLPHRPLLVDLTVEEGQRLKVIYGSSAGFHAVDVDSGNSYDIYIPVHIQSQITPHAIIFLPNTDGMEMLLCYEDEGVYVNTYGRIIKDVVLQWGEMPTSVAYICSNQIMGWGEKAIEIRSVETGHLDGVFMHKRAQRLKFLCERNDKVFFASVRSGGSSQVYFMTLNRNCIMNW
Dual specificity mitogen-activated protein kinase kinase 1 (Homo sapiens), sequence (Q02750 whole entry): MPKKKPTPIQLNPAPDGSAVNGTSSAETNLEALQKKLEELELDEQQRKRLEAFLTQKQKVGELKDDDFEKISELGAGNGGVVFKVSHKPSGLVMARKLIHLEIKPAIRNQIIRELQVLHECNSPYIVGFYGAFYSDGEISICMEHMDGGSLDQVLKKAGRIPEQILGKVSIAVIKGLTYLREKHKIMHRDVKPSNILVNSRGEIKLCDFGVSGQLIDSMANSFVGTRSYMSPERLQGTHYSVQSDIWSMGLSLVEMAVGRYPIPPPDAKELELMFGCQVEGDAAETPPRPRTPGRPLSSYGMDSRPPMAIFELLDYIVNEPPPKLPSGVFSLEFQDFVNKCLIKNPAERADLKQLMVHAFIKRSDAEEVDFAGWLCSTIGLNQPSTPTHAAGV
Mitogen-activated protein kinase 14 (Homo sapiens), sequence (Q16539 whole entry): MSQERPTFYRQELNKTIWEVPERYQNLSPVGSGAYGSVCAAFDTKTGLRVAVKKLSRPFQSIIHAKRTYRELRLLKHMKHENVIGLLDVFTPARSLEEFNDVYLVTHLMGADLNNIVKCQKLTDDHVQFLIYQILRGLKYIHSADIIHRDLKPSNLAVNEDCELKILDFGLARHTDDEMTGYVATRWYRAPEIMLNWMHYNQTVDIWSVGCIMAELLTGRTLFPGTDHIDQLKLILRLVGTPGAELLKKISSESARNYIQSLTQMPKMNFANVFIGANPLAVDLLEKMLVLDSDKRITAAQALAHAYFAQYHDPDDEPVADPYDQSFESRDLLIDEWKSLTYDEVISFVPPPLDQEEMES

IC50 [1]: 1.3 nM | IC50 [3]: 0.8 nM | IC50 [4]: 0.8 nM | IC50 [5]: 0.3 nM | IC50 [6]: 11 nM | Activity [7]: 65% | Activity [8]: 59% | Activity [9]: 18% | Activity [10]: 73% | Activity [11]: 15% | Activity [12]: 8% | Activity [13]: 76% | Activity [14]: 16% | IC50 [15]: 82 nM | Tmax [16]: 5 min | Cmax [17]: 7.58 µM | half-life [18]: 67.8 min
Structure (SMILES): Cc1ccc([N+](=O)[O-])cc1S(=O)(=O)N(CCO)/N=C/c1cnn2ccc(C#N)cc12
IC50 [2]: 140 nM | Activity (Mus musculus): 20%
